Source: ChEMBL document CHEMBL4619801, “Discovery of Phthalazinone Derivatives as Novel Hepatitis B Virus Capsid Inhibitors” (J Med Chem, 2020)

How the values were obtained:
[1] = Drug metabolism in mouse liver microsomes assessed as compound level by measuring UV-area at 3 uM in presence of NADPH incubated for 60 mins by UPLC-UV/QTOF MS analysis; format: ADME, Microsome; conditions: 1 h
Procedure, shortened: (§1)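 Each incubation held liver microsomes (human, monkey, dog, rat or mouse) at 0.5 mg/mL with 3.0 μM compound in 100 mM potassium phosphate, pH 7.4. After 3 min prewarming at 37 °C, the reaction was started with 1 mM NADPH. It was stopped at 60 min with ice-cold acetonitrile. Parent remaining and metabolites were judged from relative UV area.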

[2] = Drug metabolism in dog liver microsomes assessed as compound level by measuring LC-MS area of metabolite-M1 at 3 uM in presence of NADPH incubated for 60 mins by UPLC-UV/QTOF MS analysis; format: ADME, Canis lupus familiaris, Microsome; conditions: 1 h; procedure, shortened: as §1
[3] = Drug metabolism in rat liver microsomes assessed as compound level by measuring UV-area at 3 uM in presence of NADPH incubated for 60 mins by UPLC-UV/QTOF MS analysis; format: ADME, Microsome; conditions: 1 h; procedure, shortened: as §1
[4] = Drug metabolism in monkey liver microsomes assessed as compound level by measuring UV-area of metabolite-M1 at 3 uM in presence of NADPH incubated for 60 mins by UPLC-UV/QTOF MS analysis; format: ADME, Macaca mulatta, Microsome; conditions: rhesus monkey, 1 h; procedure, shortened: as §1
[5] = Tmax in Sprague-Dawley rat at 20 mg/kg, po dosed as single administration; format: ADME, organism-based; conditions: in vivo
[6] = Drug metabolism in rat liver microsomes assessed as compound level by measuring UV-area of metabolite-M1 at 3 uM in presence of NADPH incubated for 60 mins by UPLC-UV/QTOF MS analysis; format: ADME, Microsome; conditions: 1 h; procedure, shortened: as §1
Hepatitis B virus = assay: Antiviral activity against HBV infected in human HepG2.2.15 cells assessed as reduction in cytoplasmic HBV-DNA replication incubated for 8 days by real-time PCR analysis; format: functional, organism-based; conditions: HepG2 2.2.15, 192 h
[7] = Drug metabolism in dog liver microsomes assessed as compound level by measuring UV-area of metabolite-M1 at 3 uM in presence of NADPH incubated for 60 mins by UPLC-UV/QTOF MS analysis; format: ADME, Canis lupus familiaris, Microsome; conditions: 1 h; procedure, shortened: as §1
[8] = Drug level in Sprague-Dawley rat liver at 20 mg/kg, po dosed as single administration measured up to 24 hrs; format: ADME, organism-based; conditions: in vivo
[9] = Drug metabolism in monkey liver microsomes assessed as compound level by measuring LC-MS area at 3 uM in presence of NADPH incubated for 60 mins by UPLC-UV/QTOF MS analysis; format: ADME, Macaca mulatta, Microsome; conditions: rhesus monkey, 1 h; procedure, shortened: as §1

In the case of `Cc1cc(-c2ccc(F)nc2F)nn(Cc2ccc(Cl)cc2)c1=O`, the Activity [1] is reported as < 5 ×10³ No_unit, the Activity [2] is reported as 5.97 ×10³ No_unit and the Activity [3] is reported as 44.8 ×10³ No_unit. It also gave an Activity [4] of 113 ×10³ No_unit, a Tmax [5] of 15 min and an Activity [6] of 56.7 ×10³ No_unit. The IC50 (Hepatitis B virus) was 98 nM, the Activity [7] was 84.6 ×10³ No_unit and the Drug uptake [8] was “Not Active”. For the same compound, the Activity [9] was 5.42 ×10³ No_unit.
